Measured values: ChEMBL document CHEMBL3861979, “Polyprenylated Benzoylphloroglucinols with DNA Polymerase Inhibitory Activity from the Fruits of Garcinia schomburgkiana” (J Nat Prod, 2016)
Blank lines part the entries; values can stand above or below the compound they belong to.

Tests used:
DNA polymerase lambda = target: T1, DNA polymerase lambda (Homo sapiens, UniProt Q9UGP5); experiment: Inhibition of recombinant human His-tagged DNA polymerase lambda assessed as reduction in [3H]dTTP incorporation using poly(dA)/oligo(dT)18 as template/primer preincubated for 10 mins followed by template/primer addition measured after 60 mins
T1 sequence (Q9UGP5 whole entry): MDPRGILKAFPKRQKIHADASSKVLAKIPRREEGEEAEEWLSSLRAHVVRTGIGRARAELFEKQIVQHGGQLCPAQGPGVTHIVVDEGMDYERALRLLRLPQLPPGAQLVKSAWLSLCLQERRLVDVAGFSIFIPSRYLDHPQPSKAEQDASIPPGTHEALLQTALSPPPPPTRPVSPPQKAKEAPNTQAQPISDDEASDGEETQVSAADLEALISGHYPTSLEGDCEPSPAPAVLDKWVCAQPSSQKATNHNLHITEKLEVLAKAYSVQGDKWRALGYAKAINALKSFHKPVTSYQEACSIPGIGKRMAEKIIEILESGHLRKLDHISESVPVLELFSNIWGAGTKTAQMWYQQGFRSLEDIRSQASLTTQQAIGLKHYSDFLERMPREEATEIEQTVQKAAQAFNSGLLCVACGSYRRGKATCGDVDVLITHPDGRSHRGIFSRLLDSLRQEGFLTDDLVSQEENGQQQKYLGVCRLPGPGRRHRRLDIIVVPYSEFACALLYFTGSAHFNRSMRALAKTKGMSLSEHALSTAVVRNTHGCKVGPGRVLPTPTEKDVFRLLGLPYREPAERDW
How it was run: (§1)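 IC50 values are given as mean ± SD from three independent experiments.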

[1] = Cytotoxicity against human HeLa cells assessed as reduction in cell viability after 24 hrs by MTT assay; assay type: functional; settings: read-out: LD50 (the source's name)
How it was run: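 HeLa human cervical cancer cultured cells. Potency is expressed as median lethal dose (LD50). Values are mean ± SD of five independent experiments.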

[2] = Inhibition of calf thymus DNA polymerase alpha assessed as reduction in [3H]dTTP incorporation using poly(dA)/oligo(dT)18 as template/primer preincubated for 10 mins followed by template/primer addition measured after 60 mins; set-up: species or system Bos taurus; how it was run: as §1

Structure (SMILES): CC(C)=CC[C@@H]1C[C@]2(CC=C(C)C)C(=O)[C@@]3(CC=C(C)C)C(O[C@@H](C(C)(C)O)CC[C@@]13C)C(C(=O)c1ccc(O)c(O)c1)=C2O (some centres undefined)
IC50 (DNA polymerase lambda): 7.4 µM
CC50 [1]: 6.5 µM
IC50 [2]: 5.6 µM

Structure (SMILES): Cc1cn([C@H]2CC[C@@H](COP(=O)(O)OP(=O)(O)OP(=O)(O)O)O2)c(=O)[nH]c1=O
IC50 (DNA polymerase lambda): 28.7 µM
CC50 [1]: > 200 µM
IC50 [2]: > 200 µM

Structure (SMILES): CC(C)=CCC/C(C)=C/C[C@@H]1C[C@]2(CC=C(C)C)C(=O)[C@@]3(CC=C(C)C)C(O[C@@H](C(C)(C)O)CC[C@@]13C)C(C(=O)c1ccc(O)c(O)c1)=C2O (some centres undefined)
IC50 (DNA polymerase lambda): 6.9 µM
CC50 [1]: 5.9 µM
IC50 [2]: 5.4 µM

Structure (SMILES): C=C(C)[C@H](O)CC/C(C)=C/C[C@@H]1C[C@]2(CC=C(C)C)C(=O)[C@@](CC=C(C)C)(C(=O)C(C(=O)c3ccc(O)c(O)c3)=C2O)[C@@]1(C)CCC=C(C)C
IC50 (DNA polymerase lambda): 5 µM
CC50 [1]: 9.8 µM
IC50 [2]: 6.3 µM

Structure (SMILES): CC(C)=CCC/C(C)=C/CC1(CC=C(C)C)C(O)=C(C(=O)c2ccc(O)c(O)c2)C(=O)C2=C1OC(C)(C)C=C2 (centres undefined)
IC50 (DNA polymerase lambda): 6.2 µM
CC50 [1]: 50.8 µM
IC50 [2]: 7.9 µM

Structure (SMILES): C=C(C)C(O)C[C@@H]1C[C@]2(CC=C(C)C)C(=O)[C@@](CC=C(C)C)(C(=O)C(C(=O)c3ccc(O)c(O)c3)=C2O)[C@@]1(C)CCC=C(C)C (some centres undefined)
IC50 (DNA polymerase lambda): 8.8 µM
CC50 [1]: 66.5 µM
IC50 [2]: 8.6 µM

Structure (SMILES): C[C@@]1(CO)[C@H](O)CC[C@@]2(C)[C@H]1CC[C@H]1C[C@@H]3C[C@@]12CC[C@]3(O)CO [APHIDICOLIN]
IC50 (DNA polymerase lambda): > 200 µM
CC50 [1]: 22 µM
IC50 [2]: 19.6 µM

IC50 (DNA polymerase lambda): 5.4 µM
Structure (SMILES): CC(C)=CCC[C@@]1(C)[C@H](CC=C(C)C)C[C@]2(CC=C(C)C)C(=O)[C@@]1(CC=C(C)C)C(=O)C(C(=O)c1ccc(O)c(O)c1)=C2O [GUTTIFERONE K]

Structure (SMILES): C=C(C)[C@@H](O)CC/C(C)=C/C[C@@H]1C[C@]2(CC=C(C)C)C(=O)[C@@](CC=C(C)C)(C(=O)C(C(=O)c3ccc(O)c(O)c3)=C2O)[C@@]1(C)CCC=C(C)C
IC50 (DNA polymerase lambda): 5.8 µM
CC50 [1]: 9.9 µM
IC50 [2]: 6.4 µM

Structure (SMILES): CC(C)=CCC/C(C)=C/C[C@@H]1C[C@]2(CC=C(C)C)C(=O)[C@@](CC=C(C)C)(C(=O)C(C(=O)c3ccc(O)c(O)c3)=C2O)[C@@]1(C)CCC=C(C)C [OBLONGIFOLIN C]
IC50 (DNA polymerase lambda): 5.2 µM
CC50 [1]: 7.3 µM
IC50 [2]: 5.7 µM

Structure (SMILES): CC(C)=CCC[C@@]1(C)[C@H](CC=C(C)C)C[C@]2(CC=C(C)C)C(=O)[C@@]1(CC=C(C)C)C(=O)C(C(=O)c1cccc(O)c1)=C2O
IC50 (DNA polymerase lambda): 5.7 µM
CC50 [1]: 10.2 µM
IC50 [2]: 6.5 µM

Structure (SMILES): CC(C)=CCC[C@@]1(C)[C@H](C/C=C(\C)C/C=C/C(C)(C)O)C[C@]2(CC=C(C)C)C(=O)[C@@]1(CC=C(C)C)C(=O)C(C(=O)c1ccc(O)c(O)c1)=C2O
IC50 (DNA polymerase lambda): 5.6 µM
CC50 [1]: 73.4 µM
IC50 [2]: 8.8 µM
